Laboratory results from ChEMBL document CHEMBL4715770, “Inhibition of Low Molecular Weight Protein Tyrosine Phosphatase by an Induced-Fit Mechanism” (J Med Chem, 2016).

Assays:
[1] = target: Receptor-type tyrosine-protein phosphatase gamma (Homo sapiens, UniProt P23470); assay: Inhibition of His-tagged PTPgamma (unknown origin) expressed in Escherichia coli BL21 cells using para-nitrophenyl phosphate as substrate incubated for 5 to 10 mins by microplate reader based spectrophotometric analysis
[2] = target: T1, Serine/threonine-protein phosphatase 5 (Homo sapiens, UniProt P53041); assay: Inhibition of His-tagged PP5 (unknown origin) expressed in Escherichia coli BL21 cells using para-nitrophenyl phosphate as substrate incubated for 5 to 10 mins by microplate reader based spectrophotometric analysis
T1 sequence (P53041 whole entry): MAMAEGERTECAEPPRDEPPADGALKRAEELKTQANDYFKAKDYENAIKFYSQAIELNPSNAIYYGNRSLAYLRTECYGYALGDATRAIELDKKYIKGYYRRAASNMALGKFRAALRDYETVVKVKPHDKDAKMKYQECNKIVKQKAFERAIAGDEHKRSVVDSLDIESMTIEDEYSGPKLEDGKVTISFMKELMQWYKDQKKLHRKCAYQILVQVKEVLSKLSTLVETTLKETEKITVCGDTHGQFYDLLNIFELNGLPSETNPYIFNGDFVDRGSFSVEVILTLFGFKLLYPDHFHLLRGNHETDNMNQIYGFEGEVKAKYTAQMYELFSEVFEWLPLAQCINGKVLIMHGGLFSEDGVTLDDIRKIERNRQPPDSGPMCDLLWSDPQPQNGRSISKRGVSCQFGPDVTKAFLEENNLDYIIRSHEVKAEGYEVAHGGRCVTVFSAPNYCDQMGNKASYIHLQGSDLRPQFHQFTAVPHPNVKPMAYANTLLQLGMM

[3] = target: Receptor-type tyrosine-protein phosphatase S (Homo sapiens, UniProt Q13332); assay: Inhibition of His-tagged PTPsigma (unknown origin) expressed in Escherichia coli BL21 cells using para-nitrophenyl phosphate as substrate incubated for 5 to 10 mins by microplate reader based spectrophotometric analysis
[4] = target: Low molecular weight phosphotyrosine protein phosphatase (Homo sapiens) (UniProt P24666); assay: Inhibition of LMW-PTP isoform A in human HepG2 cells assessed as increase in insulin-induced Akt phosphorylation pretreated for 2 hrs followed by insulin stimulation and measured after 30 mins by Western blot analysis; type: cell-based; settings: dose 2-16 µM
Procedure, shortened: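 HepG2 cells in DMEM with 10% FBS at 37 °C and 5% CO2 were grown to 60-80% confluence and serum-starved overnight. They were given vehicle or compound for 2 h, then 50 nM insulin for 30 min. Lysates were run on 10% SDS-PAGE and immunoblotted for phospho-AKT and total AKT with ECL detection. Densitometric pAKT/AKT ratios were normalized to vehicle.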

[5] = target: T2, Low molecular weight phosphotyrosine protein phosphatase (Homo sapiens, UniProt P24666); assay: Competitive inhibition of His-tagged LMW-PTP isoform A (unknown origin) expressed in Escherichia coli BL21 cells using para-nitrophenyl phosphate as substrate by Lineweaver-Burk plot analysis
T2 sequence (P24666 whole entry): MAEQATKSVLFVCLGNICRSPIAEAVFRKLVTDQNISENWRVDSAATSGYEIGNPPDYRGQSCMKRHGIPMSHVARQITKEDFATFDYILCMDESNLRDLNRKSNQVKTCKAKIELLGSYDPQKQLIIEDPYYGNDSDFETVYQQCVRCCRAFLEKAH
Procedure, shortened: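 Recombinant enzyme Ni-NTA purified (Tris pH 7.8, 500 mM NaCl, 250 mM imidazole elution), then Sephadex G75. pNPP hydrolysis in 50 mM 3,3-dimethylglutarate, pH 7.0, 25 °C. Enzyme added last to mixes of varied pNPP and inhibitor concentrations, 5-10 min, NaOH quench. p-nitrophenol read at 405 nm (ε 18,000 M-1cm-1), no-enzyme blank subtracted. Ki fitted by enzyme-kinetics regression.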

[6] = target: T2, Low molecular weight phosphotyrosine protein phosphatase; assay: Inhibition of His-tagged LMW-PTP isoform A (unknown origin) expressed in Escherichia coli BL21 cells using para-nitrophenyl phosphate as substrate incubated for 5 to 10 mins by microplate reader based spectrophotometric analysis

Chain of Receptor-type tyrosine-protein phosphatase gamma (P23470 whole entry): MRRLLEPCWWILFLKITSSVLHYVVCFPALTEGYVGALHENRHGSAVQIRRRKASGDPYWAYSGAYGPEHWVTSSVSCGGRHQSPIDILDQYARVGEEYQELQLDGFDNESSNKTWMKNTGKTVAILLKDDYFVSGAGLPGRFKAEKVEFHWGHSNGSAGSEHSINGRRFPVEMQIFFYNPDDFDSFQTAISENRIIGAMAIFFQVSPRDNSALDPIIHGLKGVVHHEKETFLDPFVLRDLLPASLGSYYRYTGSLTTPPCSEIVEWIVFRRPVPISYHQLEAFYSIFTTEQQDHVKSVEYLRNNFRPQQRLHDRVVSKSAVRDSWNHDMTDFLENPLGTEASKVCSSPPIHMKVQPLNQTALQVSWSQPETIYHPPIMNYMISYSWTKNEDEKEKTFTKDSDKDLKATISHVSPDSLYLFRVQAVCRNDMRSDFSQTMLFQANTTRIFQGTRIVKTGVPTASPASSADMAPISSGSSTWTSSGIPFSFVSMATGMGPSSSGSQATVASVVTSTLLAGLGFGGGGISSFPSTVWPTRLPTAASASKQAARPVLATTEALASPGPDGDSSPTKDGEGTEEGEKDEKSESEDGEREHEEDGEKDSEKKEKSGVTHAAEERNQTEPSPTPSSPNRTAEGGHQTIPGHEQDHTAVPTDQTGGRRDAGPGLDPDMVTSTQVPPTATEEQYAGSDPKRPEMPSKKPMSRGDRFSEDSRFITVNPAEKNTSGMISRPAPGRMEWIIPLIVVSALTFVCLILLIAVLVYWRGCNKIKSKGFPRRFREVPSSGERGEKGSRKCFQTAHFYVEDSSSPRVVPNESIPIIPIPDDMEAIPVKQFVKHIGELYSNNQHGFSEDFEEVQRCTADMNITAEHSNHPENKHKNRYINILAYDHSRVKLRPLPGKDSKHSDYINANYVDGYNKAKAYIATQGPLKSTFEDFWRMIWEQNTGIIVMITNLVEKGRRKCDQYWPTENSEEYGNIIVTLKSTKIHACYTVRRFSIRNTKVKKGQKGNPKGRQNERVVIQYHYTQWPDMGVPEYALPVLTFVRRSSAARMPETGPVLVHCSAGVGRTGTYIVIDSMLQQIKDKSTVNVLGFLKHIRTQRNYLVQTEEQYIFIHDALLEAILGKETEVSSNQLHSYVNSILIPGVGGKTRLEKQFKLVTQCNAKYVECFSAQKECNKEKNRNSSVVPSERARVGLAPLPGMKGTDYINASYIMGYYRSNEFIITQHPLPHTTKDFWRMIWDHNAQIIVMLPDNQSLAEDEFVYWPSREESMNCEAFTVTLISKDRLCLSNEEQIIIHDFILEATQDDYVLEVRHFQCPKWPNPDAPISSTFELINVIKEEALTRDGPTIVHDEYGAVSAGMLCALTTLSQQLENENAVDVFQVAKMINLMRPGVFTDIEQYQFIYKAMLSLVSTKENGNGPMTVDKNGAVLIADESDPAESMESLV
Chain of Receptor-type tyrosine-protein phosphatase S (Q13332 whole entry, canonical isoform): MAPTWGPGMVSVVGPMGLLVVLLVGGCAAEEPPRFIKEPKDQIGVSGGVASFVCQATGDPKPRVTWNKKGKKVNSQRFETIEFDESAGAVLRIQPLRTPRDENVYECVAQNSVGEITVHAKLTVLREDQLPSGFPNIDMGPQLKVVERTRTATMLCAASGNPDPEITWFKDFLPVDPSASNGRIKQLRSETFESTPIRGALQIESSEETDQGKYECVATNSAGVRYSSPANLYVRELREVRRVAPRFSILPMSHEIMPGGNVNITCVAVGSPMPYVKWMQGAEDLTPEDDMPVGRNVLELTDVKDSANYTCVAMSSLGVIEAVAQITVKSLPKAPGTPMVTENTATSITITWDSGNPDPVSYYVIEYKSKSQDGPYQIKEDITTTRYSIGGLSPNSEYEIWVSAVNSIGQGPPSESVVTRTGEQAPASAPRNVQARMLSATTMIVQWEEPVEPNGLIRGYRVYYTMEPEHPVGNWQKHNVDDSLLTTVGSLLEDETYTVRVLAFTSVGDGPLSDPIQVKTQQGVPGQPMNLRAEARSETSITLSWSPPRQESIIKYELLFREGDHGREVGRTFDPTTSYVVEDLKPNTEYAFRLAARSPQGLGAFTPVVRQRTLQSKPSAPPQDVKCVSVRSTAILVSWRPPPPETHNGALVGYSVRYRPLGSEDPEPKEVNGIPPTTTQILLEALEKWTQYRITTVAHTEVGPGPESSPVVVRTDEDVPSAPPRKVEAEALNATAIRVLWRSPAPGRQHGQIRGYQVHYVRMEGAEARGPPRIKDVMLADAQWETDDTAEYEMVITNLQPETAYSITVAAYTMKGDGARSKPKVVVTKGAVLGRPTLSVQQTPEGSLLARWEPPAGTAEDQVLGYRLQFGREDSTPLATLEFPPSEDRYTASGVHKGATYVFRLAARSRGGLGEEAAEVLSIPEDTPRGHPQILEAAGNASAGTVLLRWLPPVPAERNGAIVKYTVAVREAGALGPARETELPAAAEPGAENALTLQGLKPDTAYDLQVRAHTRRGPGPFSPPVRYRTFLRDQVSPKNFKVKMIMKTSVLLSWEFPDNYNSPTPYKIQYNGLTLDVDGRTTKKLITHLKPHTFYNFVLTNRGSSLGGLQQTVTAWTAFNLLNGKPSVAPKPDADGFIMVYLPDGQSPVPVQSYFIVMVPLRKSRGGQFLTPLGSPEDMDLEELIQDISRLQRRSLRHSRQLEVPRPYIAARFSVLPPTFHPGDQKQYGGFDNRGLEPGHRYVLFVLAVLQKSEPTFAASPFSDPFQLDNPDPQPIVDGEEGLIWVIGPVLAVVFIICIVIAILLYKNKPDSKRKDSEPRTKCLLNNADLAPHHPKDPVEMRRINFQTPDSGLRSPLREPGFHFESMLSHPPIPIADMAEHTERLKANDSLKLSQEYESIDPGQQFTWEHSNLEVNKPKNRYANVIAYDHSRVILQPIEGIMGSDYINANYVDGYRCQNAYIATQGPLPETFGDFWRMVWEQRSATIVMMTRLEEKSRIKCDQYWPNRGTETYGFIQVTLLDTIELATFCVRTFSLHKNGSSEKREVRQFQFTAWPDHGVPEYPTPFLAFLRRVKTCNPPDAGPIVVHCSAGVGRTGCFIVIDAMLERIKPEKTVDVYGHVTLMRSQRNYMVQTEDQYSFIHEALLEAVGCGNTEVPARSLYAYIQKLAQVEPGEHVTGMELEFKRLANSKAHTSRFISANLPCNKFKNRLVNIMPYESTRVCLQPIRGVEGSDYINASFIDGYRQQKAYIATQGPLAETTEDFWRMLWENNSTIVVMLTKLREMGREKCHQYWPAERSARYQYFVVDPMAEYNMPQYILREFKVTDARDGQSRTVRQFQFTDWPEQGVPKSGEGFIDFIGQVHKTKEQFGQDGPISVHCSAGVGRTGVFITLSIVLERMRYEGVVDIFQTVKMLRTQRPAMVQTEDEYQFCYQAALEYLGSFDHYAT

Structure (SMILES) | IC50 [1] | IC50 [2] | IC50 [3] | inhibition [4] | Ki [5] | IC50 [6]
O=C(Nc1ccc(OCc2ccccc2)c(Cl)c1)C(c1ccccc1)S(=O)(=O)O (centres undefined) | > 200 µM | > 200 µM | > 200 µM | – | – | –
O=C(Nc1nc2ccc([N+](=O)[O-])cc2s1)C(c1ccccc1)S(=O)(=O)O (centres undefined) | > 100 µM | > 100 µM | > 100 µM | Dose-dependent effect | 1 µM | 2.1 µM
O=C(Nc1cc(C(F)(F)F)cc(C(F)(F)F)c1)C(c1ccccc1)S(=O)(=O)O (centres undefined) | > 200 µM | > 200 µM | > 200 µM | – | – | 6.39 µM
O=C(Nc1ccc(-n2ccnc2)cc1)C(c1ccccc1)S(=O)(=O)O (centres undefined) | > 100 µM | > 100 µM | > 100 µM | – | – | –
Cc1c(Br)cc(NC(=O)C(c2ccccc2)S(=O)(=O)O)cc1Br (centres undefined) | > 200 µM | > 200 µM | > 200 µM | – | – | –
